Test results: ChEMBL document CHEMBL3352181, “Novel phenyl and pyridyl substituted derivatives of isoindolines: Synthesis, antitumor activity and DNA binding features” (Eur J Med Chem, 2014)
Activity calls are given as the source filed them. The calls are words filed in the database; no cut-off is given here.

Key:
[1] = biological target: T1, DNA topoisomerase 1 (Homo sapiens) (UniProt P11387); assay: Inhibition of human topoisomerase 1 assessed as topoisomerase poison activity by measuring generation of open circular DNA using supercoiled pUC19 DNA at 5 to 50 uM by agarose gel electrophoresis
T1 sequence (whole entry): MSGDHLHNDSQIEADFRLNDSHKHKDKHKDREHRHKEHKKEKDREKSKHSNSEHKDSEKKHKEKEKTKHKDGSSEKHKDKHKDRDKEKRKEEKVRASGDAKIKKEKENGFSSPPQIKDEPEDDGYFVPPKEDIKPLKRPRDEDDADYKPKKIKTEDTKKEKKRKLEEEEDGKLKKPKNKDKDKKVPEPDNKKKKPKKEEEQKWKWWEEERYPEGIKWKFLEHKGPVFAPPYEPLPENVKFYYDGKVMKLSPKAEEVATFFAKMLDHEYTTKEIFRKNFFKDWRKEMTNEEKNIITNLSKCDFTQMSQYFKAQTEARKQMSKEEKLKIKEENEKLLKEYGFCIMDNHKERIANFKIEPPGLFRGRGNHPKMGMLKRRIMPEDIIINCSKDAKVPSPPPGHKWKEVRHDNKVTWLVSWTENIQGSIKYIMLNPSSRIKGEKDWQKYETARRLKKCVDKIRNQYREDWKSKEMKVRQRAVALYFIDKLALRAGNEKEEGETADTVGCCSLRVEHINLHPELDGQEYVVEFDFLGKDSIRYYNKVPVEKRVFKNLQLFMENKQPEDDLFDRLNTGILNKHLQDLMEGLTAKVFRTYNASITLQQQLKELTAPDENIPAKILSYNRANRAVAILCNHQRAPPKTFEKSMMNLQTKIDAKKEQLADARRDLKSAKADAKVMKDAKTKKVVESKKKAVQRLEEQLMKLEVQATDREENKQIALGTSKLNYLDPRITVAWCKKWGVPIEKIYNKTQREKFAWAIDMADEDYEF
Outline: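 Supercoiled pUC19 plasmid was incubated with human topoisomerase I and graded compound concentrations. Reactions were stopped with SDS and proteinase K. DNA forms were resolved on 1% agarose in TBE (2 h, 120 V), post-stained with ethidium bromide and photographed under UV. Poisoning was read as appearance of nicked DNA, with camptothecin as the positive control.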

HepG2 [2] = assay: Induction of cell cycle arrest on human HepG2 cells assessed as accumulation at G2/M phase at 20 uM after 24 hrs by propidium iodide staining based flow cytometry (reference value: 31.7 +/- 1.9%); type: functional
HepG2 [3] = assay: Induction of cell cycle arrest on human HepG2 cells assessed as accumulation at G2/M phase at 50 uM after 48 hrs by propidium iodide staining based flow cytometry (reference value: 45.0 +/- 4.8%); type: functional
HepG2 [4] = assay: Induction of cell cycle arrest on human HepG2 cells assessed as accumulation at S phase at 20 uM after 48 hrs by propidium iodide staining based flow cytometry (reference value: 0 +/- 0%); type: functional
Outline: (§1)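 HepG2 or SW620 cells were seeded at 25000 per well. After 24 h they were treated, then harvested 24 or 48 h later. Attached cells were trypsinized, pooled with floating cells, PBS-washed and fixed in 70% ethanol. Cells were stained with PI 1 µg/mL plus RNase A 0.2 µg/mL, and 10 000 events were acquired by flow cytometry. Phase percentages come from DNA histograms, in duplicate, with ANOVA at p < 0.05.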

HepG2 [5] = assay: Induction of cell cycle arrest on human HepG2 cells assessed as accumulation at G2/M phase at 20 uM after 48 hrs by propidium iodide staining based flow cytometry (reference value: 45.0 +/- 4.8%); type: functional
BJ = assay: Antiproliferative activity against human BJ cells assessed as inhibition of cell proliferation after 72 hrs by MTT assay; type: cell-based; conditions: 72 h
Outline: (§2)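 Cells grown as monolayers in DMEM with 10% FBS, 2 mM L-glutamine, penicillin/streptomycin, 37 °C, 5% CO2. Seeded at 5000/well on day 0. Compounds added after 24 h as five serial dilutions (0,01 to 100 µM), DMSO ≤0.1%, then 72 h. MTT read-out converted to percentage growth. IC50 by linear regression; quadruplicates in three experiments.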

HeLa = assay: Antiproliferative activity against human HeLa cells assessed as inhibition of cell proliferation after 72 hrs by MTT assay; type: functional, cell-based; outline: as §2
HepG2 [6] = assay: Induction of cell cycle arrest on human HepG2 cells assessed as accumulation at G1 phase at 20 uM after 24 hrs by propidium iodide staining based flow cytometry (reference value: 59.7 +/- 0.9%); type: functional
HepG2 [7] = assay: Induction of apoptosis in human HepG2 cells assessed as apoptotic bodies at 25 uM after 24 hrs by Annexin V-Fluos staining based fluorescent microscopy; type: functional, cell-based
Outline: (§3)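 Cells seeded on chamber slides at 4000 per well and treated 24 h (HepG2 at 25 or 50 µM; SW620 at 50 µM). Incubated 15 min with Annexin V-Fluos reagent plus propidium iodide, washed in PBS, and examined by fluorescence microscopy for morphology and labelling.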

HepG2 [8] = assay: Induction of cell cycle arrest on human HepG2 cells assessed as accumulation at subG1 phase at 20 uM after 24 hrs by propidium iodide staining based flow cytometry (reference value: 3.1 +/- 0.9%); type: functional; outline: as §1
HepG2 [9] = assay: Induction of cell cycle arrest on human HepG2 cells assessed as accumulation at subG1 phase at 50 uM after 24 hrs by propidium iodide staining based flow cytometry (reference value: 3.1 +/- 0.9%); type: functional; outline: as §1
HepG2 [10] = assay: Induction of cell cycle arrest on human HepG2 cells assessed as accumulation at S phase at 20 uM after 24 hrs by propidium iodide staining based flow cytometry (reference value: 8.6 +/- 2.8%); type: functional
HepG2 [11] = assay: Induction of cell cycle arrest on human HepG2 cells assessed as accumulation at G1 phase at 20 uM after 48 hrs by propidium iodide staining based flow cytometry (reference value: 55.0 +/- 4.8%); type: functional
HepG2 [12] = assay: Induction of cell cycle arrest on human HepG2 cells assessed as accumulation at S phase at 50 uM after 24 hrs by propidium iodide staining based flow cytometry (reference value: 8.6 +/- 2.8%); type: functional; outline: as §1
HepG2 [13] = assay: Induction of cell cycle arrest on human HepG2 cells assessed as accumulation at subG1 phase at 20 uM after 48 hrs by propidium iodide staining based flow cytometry (reference value: 2.8 +/- 0.3%); type: functional; outline: as §1
HepG2 [14] = assay: Antiproliferative activity against human HepG2 cells assessed as inhibition of cell proliferation after 72 hrs by MTT assay; type: functional, cell-based; outline: as §2
HepG2 [15] = assay: Induction of cell cycle arrest on human HepG2 cells assessed as accumulation at G2/M phase at 50 uM after 24 hrs by propidium iodide staining based flow cytometry (reference value: 31.7 +/- 1.9%); type: functional
Nucleic Acid = assay: Induction of DNA intercalation in supercoiled pUC19 DNA in presence of human topoisomerase 1 assessed as effect on topoisomerase 1-mediated DNA relaxation at 5 to 50 uM by agarose gel electrophoresis; type: nucleic-acid assay; conditions: Escherichia coli
Outline: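 Supercoiled pUC19 incubated with human topoisomerase I and graded compound concentrations. Stopped with SDS/proteinase K. DNA forms resolved on 1% agarose in TBE, 2 h at 120 V, stained post-run with ethidium bromide and viewed under UV. Camptothecin was the topo I poison control.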

HepG2 [16] = assay: Induction of cell cycle arrest on human HepG2 cells assessed as accumulation at G1 phase at 50 uM after 48 hrs by propidium iodide staining based flow cytometry (reference value: 55.0 +/- 4.8%); type: functional
HepG2 [17] = assay: Induction of cell cycle arrest on human HepG2 cells assessed as accumulation at G1 phase at 50 uM after 24 hrs by propidium iodide staining based flow cytometry (reference value: 59.7 +/- 0.9%); type: functional
[18] = (§4) Antiproliferative activity against human SW620 cells assessed as inhibition of cell proliferation after 72 hrs by MTT assay; type: functional, cell-based, SW-620; conditions: Homo sapiens, SW-620, 72 h; outline: as §2
SW-620 = assay: as §4; type: functional, cell-based; outline: as §2
MCF7 = assay: Antiproliferative activity against human MCF7 cells assessed as inhibition of cell proliferation after 72 hrs by MTT assay; type: functional, cell-based; outline: as §2
HepG2 [19] = assay: Induction of apoptosis in human HepG2 cells assessed as induction of cytoplasmic shrinkage at 25 uM after 24 hrs by Annexin V-Fluos staining based fluorescent microscopy; type: functional, cell-based; outline: as §3
HepG2 [20] = assay: Induction of cell cycle arrest on human HepG2 cells assessed as accumulation at S phase at 50 uM after 48 hrs by propidium iodide staining based flow cytometry (reference value: 0 +/- 0%); type: functional; outline: as §1
HepG2 [21] = assay: Induction of cell cycle arrest on human HepG2 cells assessed as accumulation at subG1 phase at 50 uM after 48 hrs by propidium iodide staining based flow cytometry (reference value: 2.8 +/- 0.3%); type: functional; outline: as §1

With `O=[N+]([O-])c1ccc(/N=C2\c3ccccc3CN2c2ccc([N+](=O)[O-])cc2)cc1` the inhibition [1] was “inactive”, the Activity (HepG2 [2]) was 15.6% and the Activity (HepG2 [3]) was 39.4%. For the same compound, the Activity (HepG2 [4]) was 1.3%, the Activity (HepG2 [5]) was 44.9% and the IC50 (BJ; Homo sapiens, BJ) was 75.3 µM. For the same compound, the “inhibition (INH)” value (BJ; human, bj) was “Dose-dependent effect”, the inhibition (HeLa) was “Dose-dependent effect” and the IC50 (HeLa; Homo sapiens, HeLa, 72 h) was 7.69 µM. The Activity (HepG2 [6]) was 58.8%, the Activity (HepG2 [7]) was “Active” and the Activity (HepG2 [8]) was 6.6%. For the same compound, the Activity (HepG2 [9]) was 8.3%, the Activity (HepG2 [10]) was 25.6% and the Activity (HepG2 [11]) was 53.7%. The Activity (HepG2 [12]) was 27.6%, the Activity (HepG2 [13]) was 4.4% and the inhibition (HepG2 [14]) was “Dose-dependent effect”. For the same compound, the IC50 (HepG2 [14]; HepG2, 72 h) was 9.65 µM, the Activity (HepG2 [15]) was 17.4% and the Activity (Nucleic Acid) was “inactive”. For the same compound, the Activity (HepG2 [16]) was 59.7%, the Activity (HepG2 [17]) was 55% and the IC50 [18] was 33.4 µM. For the same compound, the inhibition (SW-620) was “Dose-dependent effect”, the inhibition (MCF7) was “Dose-dependent effect” and the IC50 (MCF7; Homo sapiens, MCF7, 72 h) was 8.14 µM. The Activity (HepG2 [19]) was “Active”, the Activity (HepG2 [20]) was 0.8% and the Activity (HepG2 [21]) was 4.3%.
